Reference: ChEMBL document CHEMBL4007430, “Synthesis and Cytostatic and Antiviral Profiling of Thieno-Fused 7-Deazapurine Ribonucleosides” (J Med Chem, 2017)

Assays:
BJ = experiment: Cytotoxicity against human BJ cells assessed as cell growth inhibition after 72 hrs by MTS assay; assay type: cell-based
In short: (§1)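 Cells were exposed to compound for 3 days, then stained with MTS as a quantitative metabolic read-out. IC50 is the concentration that inhibits cell growth by 50%.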

MRC5 = experiment: Cytotoxicity against human MRC5 cells assessed as cell growth inhibition after 72 hrs by MTS assay; assay type: cell-based; conditions: MRC5, 72 h; in short: as §1
[1] = Cytotoxicity against mrp-1/mdr-1 overexpressing human CEM-DNR-bulk cells assessed as cell growth inhibition after 72 hrs by MTS assay; assay type: functional, cell-based
In short: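 Cells were exposed to compound for 3 days, then stained with MTS as a quantitative metabolic read-out.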

HCT-116 [2] = experiment: Cytotoxicity against human HCT116 cells assessed as cell growth inhibition after 72 hrs by MTS assay; assay type: functional, cell-based; conditions: HCT-116, 72 h; in short: as §1
HCT-116 [3] = experiment: Cytotoxicity against p53 deficient human HCT116 cells assessed as cell growth inhibition after 72 hrs by MTS assay; assay type: functional, cell-based; conditions: HCT-116, 72 h; in short: as §1
K562 = experiment: Cytotoxicity against human K562 cells assessed as cell growth inhibition after 72 hrs by MTS assay; assay type: functional, cell-based; conditions: K562, 72 h; in short: as §1
[4] = Cytotoxicity against human K562-TAX cells assessed as cell growth inhibition after 72 hrs by MTS assay; assay type: functional, cell-based; in short: as §1
U2OS = experiment: Cytotoxicity against human U2OS cells assessed as cell growth inhibition after 72 hrs by MTS assay; assay type: functional, cell-based
HL-60 = experiment: Cytotoxicity against human HL60 cells assessed as reduction in cell viability after 72 hrs by XTT assay; assay type: functional, cell-based; conditions: HL-60, 72 h
In short: (§2)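 Cells were incubated with compound for 3 days. Viability was then measured with the XTT tetrazolium assay.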

HepG2 = experiment: Cytotoxicity against human HepG2 cells assessed as reduction in cell viability after 72 hrs by XTT assay; assay type: functional, cell-based; conditions: HepG2, 72 h; in short: as §2
HeLa S3 = experiment: Cytotoxicity against human HeLaS3 cells assessed as reduction in cell viability after 72 hrs by XTT assay; assay type: functional, cell-based; conditions: HeLa S3, 72 h; in short: as §2
A549 = experiment: Cytotoxicity against human A549 cells assessed as cell growth inhibition after 72 hrs by MTS assay; assay type: functional, cell-based; conditions: A549, 72 h; in short: as §1
Adenosine kinase [5] = biological target: T1, Adenosine kinase (Homo sapiens, UniProt P55263); experiment: Drug metabolism in human BJ cells assessed as ADK-mediated 4-Methylsulfanyl-8-(beta-D-ribofuranosyl)-8H-thieno[3,2:4,5]-pyrrolo[2,3-d]pyrimidine-5-O-monophosphate Sodium Salt formation per 5 x10^5 cells at 1 umol/L after 1 hr by UPLC-MS/MS analysis; assay type: ADME, cell-based; conditions: 1 µM
T1 sequence (P55263 whole entry): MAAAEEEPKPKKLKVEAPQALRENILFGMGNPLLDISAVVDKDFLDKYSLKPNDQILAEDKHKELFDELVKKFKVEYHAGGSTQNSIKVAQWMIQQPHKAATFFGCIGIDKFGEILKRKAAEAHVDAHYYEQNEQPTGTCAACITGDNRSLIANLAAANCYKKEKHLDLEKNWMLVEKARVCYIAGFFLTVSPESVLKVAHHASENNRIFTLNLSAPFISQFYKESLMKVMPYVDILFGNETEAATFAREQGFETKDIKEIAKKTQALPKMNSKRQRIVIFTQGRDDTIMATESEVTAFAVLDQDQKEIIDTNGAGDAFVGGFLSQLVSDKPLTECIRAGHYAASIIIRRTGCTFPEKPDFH

Adenosine kinase [6] = biological target: T1, Adenosine kinase; experiment: Drug metabolism in human HCT116 cells assessed as ADK-mediated 4-Methylsulfanyl-8-(beta-D-ribofuranosyl)-8H-thieno[3,2:4,5]-pyrrolo[2,3-d]pyrimidine-5-O-monophosphate Sodium Salt formation per 5 x10^5 cells at 1 umol/L after 1 hr by UPLC-MS/MS analysis; assay type: ADME, cell-based; conditions: 1 µM
Adenosine kinase [7] = biological target: T1, Adenosine kinase; experiment: Drug metabolism in human BJ cells assessed as ADK-mediated 4-Methylsulfanyl-8-(beta-D-ribofuranosyl)-8H-thieno[3,2:4,5]-pyrrolo[2,3-d]pyrimidine-5-O-monophosphate Sodium Salt formation per 5 x10^5 cells at 1 umol/L after 3 hrs by UPLC-MS/MS analysis; assay type: ADME, cell-based; conditions: 1 µM
Adenosine kinase [8] = biological target: T1, Adenosine kinase; experiment: Drug metabolism in human HCT116 cells assessed as ADK-mediated 4-Methylsulfanyl-8-(beta-D-ribofuranosyl)-8H-thieno[3,2:4,5]-pyrrolo[2,3-d]pyrimidine-5-O-monophosphate Sodium Salt formation per 5 x10^5 cells at 1 umol/L after 3 hrs by UPLC-MS/MS analysis; assay type: ADME, cell-based; conditions: 1 µM
Adenosine kinase [9] = biological target: T1, Adenosine kinase; experiment: Drug metabolism in human BJ cells assessed as ADK-mediated 4-Methylsulfanyl-8-(beta-D-ribofuranosyl)-8H-thieno[3,2:4,5]-pyrrolo[2,3-d]pyrimidine-5-O-monophosphate Sodium Salt formation per 5 x10^5 cells at 10 umol/L after 1 hr by UPLC-MS/MS analysis; assay type: ADME, cell-based; conditions: 10 µM
Adenosine kinase [10] = biological target: T1, Adenosine kinase; experiment: Drug metabolism in human HCT116 cells assessed as ADK-mediated 4-Methylsulfanyl-8-(beta-D-ribofuranosyl)-8H-thieno[3,2:4,5]-pyrrolo[2,3-d]pyrimidine-5-O-monophosphate Sodium Salt formation per 5 x10^5 cells at 10 umol/L after 1 hr by UPLC-MS/MS analysis; assay type: ADME, cell-based; conditions: 10 µM
Adenosine kinase [11] = biological target: T1, Adenosine kinase; experiment: Drug metabolism in human BJ cells assessed as ADK-mediated 4-Methylsulfanyl-8-(beta-D-ribofuranosyl)-8H-thieno[3,2:4,5]-pyrrolo[2,3-d]pyrimidine-5-O-monophosphate Sodium Salt formation per 5 x10^5 cells at 10 umol/L after 3 hrs by UPLC-MS/MS analysis; assay type: ADME, cell-based; conditions: 10 µM
Adenosine kinase [12] = biological target: T1, Adenosine kinase; experiment: Drug metabolism in human HCT116 cells assessed as ADK-mediated 4-Methylsulfanyl-8-(beta-D-ribofuranosyl)-8H-thieno[3,2:4,5]-pyrrolo[2,3-d]pyrimidine-5-O-monophosphate Sodium Salt formation per 5 x10^5 cells at 10 umol/L after 3 hrs by UPLC-MS/MS analysis; assay type: ADME, cell-based; conditions: 10 µM
Adenosine kinase [13] = biological target: T1, Adenosine kinase; experiment: Drug level in human BJ cells assessed as ADK-mediated compound formation treated with 4-Methylsulfanyl-8-(beta-D-ribofuranosyl)-8H-thieno[3',2':4,5]-pyrrolo[2,3-d]pyrimidine at 1 umol/L after 1 hr by UPLC-MS/MS analysis; assay type: ADME, cell-based
Adenosine kinase [14] = biological target: T1, Adenosine kinase; experiment: Drug level in human BJ cells assessed as ADK-mediated compound formation treated with 4-Methylsulfanyl-8-(beta-D-ribofuranosyl)-8H-thieno[3',2':4,5]-pyrrolo[2,3-d]pyrimidine at 1 umol/L after 3 hrs by UPLC-MS/MS analysis; assay type: ADME, cell-based
Adenosine kinase [15] = biological target: T1, Adenosine kinase; experiment: Drug level in human BJ cells assessed as ADK-mediated compound formation treated with 4-Methylsulfanyl-8-(beta-D-ribofuranosyl)-8H-thieno[3',2':4,5]-pyrrolo[2,3-d]pyrimidine at 10 umol/L after 1 hr by UPLC-MS/MS analysis; assay type: ADME, cell-based
Adenosine kinase [16] = biological target: T1, Adenosine kinase; experiment: Drug level in human BJ cells assessed as ADK-mediated compound formation treated with 4-Methylsulfanyl-8-(beta-D-ribofuranosyl)-8H-thieno[3',2':4,5]-pyrrolo[2,3-d]pyrimidine at 10 umol/L after 3 hrs by UPLC-MS/MS analysis; assay type: ADME, cell-based
Adenosine kinase [17] = biological target: T1, Adenosine kinase; experiment: Drug level in human HCT116 cells assessed as ADK-mediated compound formation treated with 4-Methylsulfanyl-8-(beta-D-ribofuranosyl)-8H-thieno[3',2':4,5]-pyrrolo[2,3-d]pyrimidine at 1 umol/L after 1 hr by UPLC-MS/MS analysis; assay type: ADME, cell-based
Adenosine kinase [18] = biological target: T1, Adenosine kinase; experiment: Drug level in human HCT116 cells assessed as ADK-mediated compound formation treated with 4-Methylsulfanyl-8-(beta-D-ribofuranosyl)-8H-thieno[3',2':4,5]-pyrrolo[2,3-d]pyrimidine at 1 umol/L after 3 hrs by UPLC-MS/MS analysis; assay type: ADME, cell-based
Adenosine kinase [19] = biological target: T1, Adenosine kinase; experiment: Drug level in human HCT116 cells assessed as ADK-mediated compound formation treated with 4-Methylsulfanyl-8-(beta-D-ribofuranosyl)-8H-thieno[3',2':4,5]-pyrrolo[2,3-d]pyrimidine at 10 umol/L after 1 hr by UPLC-MS/MS analysis; assay type: ADME, cell-based
Adenosine kinase [20] = biological target: T1, Adenosine kinase; experiment: Drug level in human HCT116 cells assessed as ADK-mediated compound formation treated with 4-Methylsulfanyl-8-(beta-D-ribofuranosyl)-8H-thieno[3',2':4,5]-pyrrolo[2,3-d]pyrimidine at 10 umol/L after 3 hrs by UPLC-MS/MS analysis; assay type: ADME, cell-based
Adenosine kinase [21] = biological target: T1, Adenosine kinase; experiment: Drug level assessed as human ADK-mediated compound formation treated with 4-Methylsulfanyl-8-(beta-D-ribofuranosyl)-8H-thieno[3',2':4,5]-pyrrolo[2,3-d]pyrimidine at 50 uM after 30 mins by HPLC analysis; assay type: ADME; conditions: 0.5 h
CCRF-CEM = experiment: Cytotoxicity against human CCRF-CEM cells assessed as cell growth inhibition after 72 hrs by MTS assay
Adenosine kinase [22] = biological target: T1, Adenosine kinase; experiment: Drug level assessed as human ADK-mediated compound formation treated with adenosine at 50 uM after 30 mins by HPLC analysis; assay type: ADME; conditions: 0.5 h

Question: For `CSc1ncnc2c1c1ccsc1n2[C@@H]1O[C@H](COP(=O)([O-])O)[C@@H](O)[C@H]1O.[Na+]`, which IC50 (BJ) is on record?
Answer: The IC50 was 730 nM.

Question: What about the IC50 (MRC5) of the same compound?
Answer: The IC50 was > 50 µM.

Question: What about the IC50 [1] of the same compound?
Answer: Its IC50 is > 50 µM.

Question: What about the IC50 (HCT-116 [2]) of the same compound?
Answer: The IC50 was 250 nM.

Question: And the IC50 (HCT-116 [3])?
Answer: Its IC50 is 260 nM.

Question: And the IC50 (K562)?
Answer: The IC50 was 1320 nM.

Question: What about the IC50 [4] of the same compound?
Answer: The IC50 was > 50 µM.

Question: And the IC50 (U2OS)?
Answer: The IC50 was 2590 nM.

Question: And the IC50 (HL-60)?
Answer: Its IC50 is 770 nM.

Question: What about the IC50 (HepG2) of the same compound?
Answer: Its IC50 is 770 nM.

Question: What about the IC50 (HeLa S3) of the same compound?
Answer: Its IC50 is 2190 nM.

Question: And the IC50 (A549)?
Answer: Its IC50 is > 50 µM.

Question: And the Drug metabolism (Adenosine kinase [5])?
Answer: The Drug metabolism was 13.8 pmol.

Question: What about the Drug metabolism (Adenosine kinase [6]) of the same compound?
Answer: The Drug metabolism was 76.2 pmol.

Question: And the Drug metabolism (Adenosine kinase [7])?
Answer: The Drug metabolism was 4933.3 pmol.

Question: And the Drug metabolism (Adenosine kinase [8])?
Answer: The Drug metabolism was 75.6 pmol.

Question: What about the Drug metabolism (Adenosine kinase [9]) of the same compound?
Answer: Its Drug metabolism is 6694.3 pmol.

Question: What about the Drug metabolism (Adenosine kinase [10]) of the same compound?
Answer: The Drug metabolism was 98.5 pmol.

Question: What about the Drug metabolism (Adenosine kinase [11]) of the same compound?
Answer: The Drug metabolism was 6862.8 pmol.

Question: And the Drug metabolism (Adenosine kinase [12])?
Answer: The Drug metabolism was 144.3 pmol.

Question: And the Drug metabolism (Adenosine kinase [13])?
Answer: Its Drug metabolism is “Metabolite_Detected”.

Question: What about the Drug metabolism (Adenosine kinase [14]) of the same compound?
Answer: The Drug metabolism was “Metabolite_Detected”.

Question: And the Drug metabolism (Adenosine kinase [15])?
Answer: Its Drug metabolism is “Metabolite_Detected”.

Question: And the Drug metabolism (Adenosine kinase [16])?
Answer: Its Drug metabolism is “Metabolite_Detected”.

Question: And the Drug metabolism (Adenosine kinase [17])?
Answer: The Drug metabolism was “Metabolite_Detected”.

Question: And the Drug metabolism (Adenosine kinase [18])?
Answer: Its Drug metabolism is “Metabolite_Detected”.

Question: And the Drug metabolism (Adenosine kinase [19])?
Answer: Its Drug metabolism is “Metabolite_Detected”.

Question: And the Drug metabolism (Adenosine kinase [20])?
Answer: Its Drug metabolism is “Metabolite_Detected”.

Question: What about the Drug metabolism (Adenosine kinase [21]) of the same compound?
Answer: Its Drug metabolism is “Metabolite_Detected”.

Question: And the IC50 (CCRF-CEM)?
Answer: The IC50 was 190 nM.

Question: With `Nc1ncnc2c1ncn2[C@@H]1O[C@H](COP(=O)(O)O)[C@@H](O)[C@H]1O` [ADENOSINE PHOSPHATE] as the compound, how does the Drug metabolism (Adenosine kinase [22]) read?
Answer: The Drug metabolism was “Metabolite_Detected”.
